Laboratory results as given in ChEMBL document CHEMBL1142741, “Norpiperidine imidazoazepines as a new class of potent, selective, and nonsedative H1 antihistamines” (J Med Chem, 2005).

Legend:
[1] = system: Rattus norvegicus; assay: Effective dose for blockade of skin reactions induced by histamine in rat by 2 hr after the subcutaneous administration; type: functional; conditions: sc
Procedure, shortened: (§1)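 Male Wistar rats (200-240 g) were passively sensitized with intradermal ovalbumin-specific IgE serum; 50 h later histamine (50 µg), serotonin (0.1 µg) and Ascaris allergens (1/2 in saline) were injected intradermally at dorsal sites. Compound was given sc 2 h before challenge, with two observers' scores summed. Histamine and serotonin: inhibition score <4, blockade <3. PCA and Ascaris: score <3. ED50 by Finney's method, five animals per dose.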

[2] = system: Rattus norvegicus; assay: Effective dose for inhibition of skin reactions induced by histamine in rat by 2 hr after the subcutaneous administration; type: functional; conditions: sc; procedure, shortened: as §1
[3] = system: Rattus norvegicus; assay: Effective dose for inhibition of skin reactions induced by serotonin in rat by 2 hr after the subcutaneous administration; type: functional; conditions: sc; procedure, shortened: as §1
[4] = system: Rattus norvegicus; assay: Effective dose for the inhibition of 48/80-induced lethal anaphylactic reaction was determined in rat by 2 hour after oral administration; type: functional
Procedure, shortened: (§2)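 Compound or solvent was given sc 1 h or po 2 h beforehand at 10 mL/kg, dosed as base equivalents from a 0.04-10 mg/kg geometric series, five rats per dose.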

[5] = system: Cavia porcellus; assay: Effective dose for inhibition of skin reactions induced by substance P in guinea pig by 2 hr after the oral administration
[6] = system: Canis familiaris; assay: Peak effective dose for inhibition of skin reactions induced by Ascaris allergens in dog by 4 hr after the oral administration; conditions: Canis lupus familiaris
[7] = system: Cavia porcellus; assay: Effective dose for inhibition of skin reactions induced by histamine in guinea pig by 2 hr after the oral administration
[8] = system: Rattus norvegicus; assay: Effective dose for blockade of skin reactions induced by Ascaris allergens in rat by 2 hr after the subcutaneous administration; type: functional; conditions: sc; procedure, shortened: as §1
[9] = system: Cavia porcellus; assay: Effective dose for blockade of skin reactions induced by histamine in guinea pig by 2 hr after the oral administration
[10] = system: Rattus norvegicus; assay: Effective dose for blockade of skin reactions induced by passive cutaneous anaphylaxis in rat by 2 hr after the subcutaneous administration; type: functional; conditions: sc; procedure, shortened: as §1
[11] = system: Rattus norvegicus; assay: Effective dose for the inhibition of 48/80-induced lethal anaphylactic reaction was determined in rat by 1 hour after subcutaneous administration; type: functional; conditions: sc; procedure, shortened: as §2
[12] = system: Canis familiaris; assay: Onset action against Ascaris allergens induced cutaneous reactions was determined by oral administration at four times the peak effect dose in dog; type: functional, Canis lupus familiaris
Procedure, shortened: (§3)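 Beagle dogs of both sexes, selected for sensitivity to Ascaris allergens (ACF, 1/100 in saline), injected intradermally at three chest sites. Wheal diameter and skin thickness increase were read 15 min after injection, before and 1, 4, 20 and 72 h after oral dosing. Onset and duration were estimated graphically at four times the peak-effect dose.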

[13] = molecular target: Histamine H1 receptor (Homo sapiens, UniProt P35367); assay: Binding affinity for H1 histamine receptor expressed in CHO cells; type: cell-based
[14] = system: Cavia porcellus; assay: Effective dose for inhibition of skin reactions induced by Ascaris allergens in guinea pig by 2 hr after the oral administration
[15] = system: Canis familiaris; assay: Duration of action against Ascaris allergens induced cutaneous reactions was determined by oral administration at four times the peak effect dose in dog; type: functional, Canis lupus familiaris; procedure, shortened: as §3
[16] = Solubility in simulated intestinal fluid at pH 10.1; type: physicochemical
Procedure, shortened: (§4)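 Excess or stated amounts of solute were shaken in closed vials of solvent for 24 h at 20 °C, following Higuchi and Connors. For clear solutions, only pH was recorded and solubility was taken as solute added per solvent volume. Turbid samples were filtered through 0.45 µm, the filtrate pH was recorded, and concentration was measured by UV absorption.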

[17] = Solubility in buffer (pH 10) at pH 10.2; type: physicochemical; procedure, shortened: as §4
[18] = Solubility in buffer of (pH 8) at pH 9.0; type: physicochemical; conditions: buffer (pH 8); procedure, shortened: as §4
[19] = Solubility in buffer (pH 4) at pH 5.4; type: physicochemical; procedure, shortened: as §4
[20] = Solubility in buffer (pH 2) at pH 4.8; type: physicochemical; procedure, shortened: as §4
[21] = Solubility in buffer (pH 6) at pH 9.2; type: physicochemical; procedure, shortened: as §4
[22] = Solubility in 0.1 M NaOH at pH 13.0; type: physicochemical; procedure, shortened: as §4
[23] = Solubility in simulated gastric fluid at pH 3.1; type: physicochemical; procedure, shortened: as §4
[24] = Solubility in 0.1 M HCl at pH 2.7; type: physicochemical; procedure, shortened: as §4
[25] = pKa1 value was determined; type: physicochemical; conditions: read-out: pKa1
[26] = Solubility in buffer (pH 10) at pH 4.3; type: physicochemical; procedure, shortened: as §4
[27] = Solubility in water mg/mL; type: physicochemical; procedure, shortened: as §4
[28] = Solubility in buffer (pH 6) at pH 4.2; type: physicochemical; procedure, shortened: as §4
[29] = Solubility in 0.1 M NaOH at pH 12.6; type: physicochemical; procedure, shortened: as §4
[30] = Solubility in buffer (pH 4) at pH 2.9; type: physicochemical; procedure, shortened: as §4
[31] = pKa2 value was determined; type: physicochemical
Procedure, shortened: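 logP was measured in octanol/pH 12 buffer; pKa was measured by the Sirius PCA 101 method.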

[32] = Solubility in 0.1 M HCl at pH 1.0; type: physicochemical; procedure, shortened: as §4
[33] = Solubility in buffer (pH 8) at pH 3.8; type: physicochemical; procedure, shortened: as §4
[34] = Solubility in simulated gastric fluid at pH 1.1; type: physicochemical; procedure, shortened: as §4
[35] = Partition coefficient (logP); type: physicochemical; conditions: octanol/water
[36] = Solubility in water at pH 2.0; type: physicochemical; procedure, shortened: as §4
[37] = Solubility in simulated intestinal fluid at pH 2.3; type: physicochemical; procedure, shortened: as §4
[38] = Solubility in buffer (pH 2) at pH 1.1; type: physicochemical; conditions: in the assay text read “pH 1.8” for “pH 1.1”; procedure, shortened: as §4
[39] = system: Rattus norvegicus; assay: Effective dose for the inhibition of 48/80-induced lethal anaphylactic reaction was determined in rat by 2 hours after oral administration; type: functional; procedure, shortened: as §2

Sequence of Histamine H1 receptor (P35367 whole entry): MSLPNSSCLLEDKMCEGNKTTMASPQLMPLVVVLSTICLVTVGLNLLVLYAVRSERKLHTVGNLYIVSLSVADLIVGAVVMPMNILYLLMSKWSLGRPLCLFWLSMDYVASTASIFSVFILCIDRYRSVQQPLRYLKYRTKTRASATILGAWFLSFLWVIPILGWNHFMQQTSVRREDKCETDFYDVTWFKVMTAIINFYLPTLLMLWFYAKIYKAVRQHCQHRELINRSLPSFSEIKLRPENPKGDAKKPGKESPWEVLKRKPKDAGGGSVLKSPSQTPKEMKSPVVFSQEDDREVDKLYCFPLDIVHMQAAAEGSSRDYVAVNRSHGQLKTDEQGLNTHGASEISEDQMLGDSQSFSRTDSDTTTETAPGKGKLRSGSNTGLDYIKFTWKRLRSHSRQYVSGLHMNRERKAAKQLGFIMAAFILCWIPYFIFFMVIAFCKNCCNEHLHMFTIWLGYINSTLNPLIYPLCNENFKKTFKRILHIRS

| Compound | ED50 [1] [mg/kg] | ED50 [2] [mg/kg] | ED50 [3] [mg/kg] | ED50 [4] [mg/kg] | ED50 [5] [mg/kg] | ED50 [6] [mg/kg] | ED50 [7] [mg/kg] | ED50 [8] [mg/kg] | ED50 [9] [mg/kg] | ED50 [10] [mg/kg] | ED50 [11] [mg/kg] | Time [12] [h] | Ki [13] [nM] | ED50 [14] [mg/kg] | Time [15] [h] | pKa [25] | logP [35] | also measured |
| --- | --- | --- | --- | --- | --- | --- | --- | --- | --- | --- | --- | --- | --- | --- | --- | --- | --- | --- |
| Cn1ccc2c1C(=O)Cn1ccnc1C2=C1CCNCC1 | 0.95 | 0.55 | > 10 | 0.34 | > 2.5 | 0.018 | 0.02 | 2.9 | 0.08 | 0.42 | 0.037 | <1 | 12 | 0.42 | 13 |  |  |  |
| Cl.NC(=O)c1cnc2n1CCc1ccccc1C21CCNCC1 |  |  |  |  |  |  |  |  |  |  |  |  |  |  |  |  |  | solubility [16]: 1.69 mg/mL; solubility [17]: 1.65 mg/mL; solubility [18]: 12.2 mg/mL; solubility [19]: > 20 mg/mL; solubility [20]: > 20 mg/mL; solubility [21]: 8.04 mg/mL; solubility [22]: 0.93 mg/mL; solubility [23]: > 20 mg/mL; solubility [24]: > 20 mg/mL |
| Cl.Cl.NC(=O)c1cnc2n1CCc1ccccc1C21CCNCC1 [VAPITADINE DIHYDROCHLORIDE] | 1.4 | 0.51 | > 10 | 1.2 | 1.6 | 0.024 | 0.1 | 2.7 | 0.14 | 2.3 | 0.056 | <1 | 19 | 1.2 | 21 | 9.88 | 1.18 | solubility [26]: > 20 mg/mL; solubility [27]: > 20 mg/mL; solubility [28]: > 20 mg/mL; solubility [29]: 3.09 mg/mL; solubility [30]: > 20 mg/mL; pKa ([31]; read-out: pKa2): 3; solubility [32]: > 20 mg/mL; solubility [33]: > 20 mg/mL; solubility [34]: > 20 mg/mL; solubility [36]: > 20 mg/mL; solubility [37]: > 20 mg/mL; solubility [38]: > 20 mg/mL |
| Cn1ccc2c1CCn1ccnc1C2=C1CCNCC1 | 0.13 | 0.08 | > 0.16 |  | 1.7 | 0.038 | 0.24 | 0.13 | 0.96 | 0.08 | 0.028 | <1 | 22 | 8.7 | 35 | 9.85 | 1.25 | ED50 [39]: 0.76 mg/kg; Pka2 [31]: 6.52 |
| Cl.Cl.O=C(O)COCCN1CCN([C@H](c2ccccc2)c2ccc(Cl)cc2)CC1 [LEVOCETIRIZINE DIHYDROCHLORIDE] | 0.68 | 0.68 | > 10 | 1.2 | > 2.5 | 0.14 | 0.046 | 3.6 | 0.14 | 2.7 |  | <1 |  | > 2.5 | 30 |  |  |  |
| CCOC(=O)N1CCC(=C2c3ccc(Cl)cc3CCc3cccnc32)CC1 [LORATADINE] | 1.8 | 0.89 | 6.2 | 0.22 | 2.2 | 0.2 | 0.08 | 2.7 | 0.32 | 1.6 | 0.29 | <1 |  | 0.42 | 33 |  |  |  |
